Assays:
[1] = target: T1, Protein deacetylase HDAC6 (Homo sapiens, UniProt Q9UBN7); assay: Inhibition of human recombinant HDAC6 after 30 mins by fluorometric assay
T1 sequence (Q9UBN7 whole entry): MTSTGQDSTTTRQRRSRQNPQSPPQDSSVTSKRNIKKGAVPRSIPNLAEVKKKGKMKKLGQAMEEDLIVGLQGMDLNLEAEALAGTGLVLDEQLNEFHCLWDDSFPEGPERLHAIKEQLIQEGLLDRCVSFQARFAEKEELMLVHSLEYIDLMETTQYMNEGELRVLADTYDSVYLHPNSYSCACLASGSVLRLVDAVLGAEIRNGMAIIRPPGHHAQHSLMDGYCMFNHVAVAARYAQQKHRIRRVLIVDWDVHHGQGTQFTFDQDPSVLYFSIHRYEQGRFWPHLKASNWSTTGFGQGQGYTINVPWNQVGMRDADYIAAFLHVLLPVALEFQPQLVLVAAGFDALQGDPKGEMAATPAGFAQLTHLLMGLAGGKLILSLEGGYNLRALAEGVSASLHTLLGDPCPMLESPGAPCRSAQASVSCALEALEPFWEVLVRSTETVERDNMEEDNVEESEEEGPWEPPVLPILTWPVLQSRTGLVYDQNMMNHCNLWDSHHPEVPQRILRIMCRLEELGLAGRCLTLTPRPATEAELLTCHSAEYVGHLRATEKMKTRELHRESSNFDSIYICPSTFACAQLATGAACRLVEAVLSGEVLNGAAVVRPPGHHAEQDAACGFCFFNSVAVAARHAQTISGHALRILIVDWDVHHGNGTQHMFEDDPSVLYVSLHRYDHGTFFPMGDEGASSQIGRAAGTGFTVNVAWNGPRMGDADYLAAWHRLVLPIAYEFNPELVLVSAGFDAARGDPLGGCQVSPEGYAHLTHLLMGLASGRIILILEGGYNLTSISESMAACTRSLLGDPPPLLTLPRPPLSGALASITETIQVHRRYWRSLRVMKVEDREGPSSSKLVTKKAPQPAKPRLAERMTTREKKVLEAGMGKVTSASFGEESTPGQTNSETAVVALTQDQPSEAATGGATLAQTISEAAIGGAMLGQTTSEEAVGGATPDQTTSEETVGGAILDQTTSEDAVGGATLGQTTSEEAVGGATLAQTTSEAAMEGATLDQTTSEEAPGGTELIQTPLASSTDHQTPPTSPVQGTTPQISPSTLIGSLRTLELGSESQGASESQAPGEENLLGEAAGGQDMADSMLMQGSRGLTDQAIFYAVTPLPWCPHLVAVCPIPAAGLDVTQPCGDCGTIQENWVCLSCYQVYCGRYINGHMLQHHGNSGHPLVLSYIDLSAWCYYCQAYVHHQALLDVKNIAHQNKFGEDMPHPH

Histone deacetylase 1 = Histone deacetylase 1 (Homo sapiens, UniProt Q13547); assay: Inhibition of human recombinant HDAC1 after 30 mins by fluorometric assay
Sequence of Histone deacetylase 1 (Q13547 whole entry): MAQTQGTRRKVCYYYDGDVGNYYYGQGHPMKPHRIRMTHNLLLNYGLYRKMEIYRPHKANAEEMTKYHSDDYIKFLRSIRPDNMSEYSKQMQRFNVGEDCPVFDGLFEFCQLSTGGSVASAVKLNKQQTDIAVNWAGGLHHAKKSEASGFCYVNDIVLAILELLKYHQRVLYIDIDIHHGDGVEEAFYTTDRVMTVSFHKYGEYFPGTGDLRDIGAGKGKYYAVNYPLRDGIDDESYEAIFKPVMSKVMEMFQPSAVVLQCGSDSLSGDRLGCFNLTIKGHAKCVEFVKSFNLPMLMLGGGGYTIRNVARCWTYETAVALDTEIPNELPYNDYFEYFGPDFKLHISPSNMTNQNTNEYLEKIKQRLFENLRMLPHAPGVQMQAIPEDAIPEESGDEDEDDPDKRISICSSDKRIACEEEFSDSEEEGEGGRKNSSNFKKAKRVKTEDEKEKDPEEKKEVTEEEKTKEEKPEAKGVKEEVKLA

Histone deacetylase = assay: Inhibition of HDAC in human HeLa cell nuclear extract after 30 mins by fluorescence microplate reader; assay type: protein assay
Histone deacetylase 2 = Histone deacetylase 2 (Homo sapiens, UniProt Q92769); assay: Inhibition of human recombinant HDAC2 after 30 mins by fluorometric assay
Sequence of Histone deacetylase 2 (Q92769 whole entry): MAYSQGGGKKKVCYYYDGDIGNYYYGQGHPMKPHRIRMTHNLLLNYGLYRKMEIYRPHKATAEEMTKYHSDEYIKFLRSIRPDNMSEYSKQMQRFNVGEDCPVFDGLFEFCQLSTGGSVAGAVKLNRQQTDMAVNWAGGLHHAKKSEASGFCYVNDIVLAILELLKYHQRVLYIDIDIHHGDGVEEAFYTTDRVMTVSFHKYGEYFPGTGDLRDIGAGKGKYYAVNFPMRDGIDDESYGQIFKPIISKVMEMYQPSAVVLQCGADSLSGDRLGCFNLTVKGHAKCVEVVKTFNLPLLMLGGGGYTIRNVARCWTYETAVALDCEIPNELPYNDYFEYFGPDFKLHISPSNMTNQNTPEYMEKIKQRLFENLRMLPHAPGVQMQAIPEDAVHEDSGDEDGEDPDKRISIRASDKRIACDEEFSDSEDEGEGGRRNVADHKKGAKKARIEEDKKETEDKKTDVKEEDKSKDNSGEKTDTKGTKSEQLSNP

A549 = assay: Growth inhibition of human A549 cells after 48 hrs by SRB assay; assay type: functional
Outline: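 A549 cells were grown in RPMI 1640 with 10% FBS and 2 mM glutamine at 37 °C in 5% CO₂, then seeded in medium with 5% FBS. A 24 h TCA-fixed plate gave T₀. Cells were exposed to compound or DMSO for 48 h, fixed with 10% TCA and stained with 0.4% SRB; bound dye was solubilized in 10 mM Tris and read at 515 nm. GI₅₀ was the concentration halving net protein increase. At least three independent experiments.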

cells = assay type: functional, Hep 3B2; settings: Homo sapiens, Hep3B, 48 h
PC-3 = assay: cells; assay type: functional; settings: Homo sapiens, PC-3, 48 h
MDA-MB-231 = assay: cells; assay type: functional; settings: Homo sapiens, MDA-MB-231, 48 h
Homo sapiens = species: Homo sapiens; assay: Selectivity ratio of IC50 for human HDAC1 to IC50 for human HDAC6

| Structure (SMILES) | IC50 [1] | IC50 (Histone deacetylase 1) | IC50 (Histone deacetylase) | IC50 (Histone deacetylase 2) | GI50 (A549; Homo sapiens, A549, 48 h) | GI50 (PC-3) | GI50 (MDA-MB-231) | Ratio IC50 (Homo sapiens) | GI50 (A549) | GI50 (cells) |
| --- | --- | --- | --- | --- | --- | --- | --- | --- | --- | --- |
| O=C(/C=C/c1cn(S(=O)(=O)c2ccccc2)c2ccccc12)NO | – | – | > 1000 nM | – | 7060 nM | 5770 nM | 8140 nM | – | – | 8870 nM |
| COc1ccc(S(=O)(=O)n2ccc3cc(/C=C/C(=O)NO)ccc32)cc1OC | 45.4 nM | 18.1 nM | 9.7 nM | 2.3 nM | 560 nM | 930 nM | 370 nM | – | – | 360 nM |
| O=C(/C=C/c1ccc2c(ccn2-c2ccccc2)c1)NO | – | – | 186.5 nM | – | 2850 nM | 1540 nM | 1730 nM | – | – | 1320 nM |
| COc1ccc(S(=O)(=O)n2ccc3cc(/C=C/C(=O)NO)ccc32)cc1 | 3.3 nM | 125 nM | 6.8 nM | 362 nM | 1180 nM | 800 nM | 750 nM | 40 | – | 550 nM |
| O=C(/C=C/c1ccc2c(ccn2Cc2ccccc2)c1)NO | 40.4 nM | 71.2 nM | 32.1 nM | 381 nM | 2370 nM | 1230 nM | 1180 nM | – | – | 860 nM |
| O=C(CCCCCCC(=O)Nc1ccccc1)NO [VORINOSTAT] | – | – | – | – | – | – | – | – | 1850 nM | – |
| O=C(/C=C/c1ccc2ccn(S(=O)(=O)c3ccccc3)c2c1)NO | – | – | 254 nM | – | 5300 nM | 2400 nM | 2410 nM | – | – | 2120 nM |

Continued, in another order:

| IC50 [1] | IC50 (Histone deacetylase 1) | IC50 (Histone deacetylase) | IC50 (Histone deacetylase 2) | GI50 (A549; Homo sapiens, A549, 48 h) | GI50 (PC-3) | GI50 (MDA-MB-231) | Ratio IC50 (Homo sapiens) | GI50 (A549) | Structure (SMILES) | GI50 (cells) |
| --- | --- | --- | --- | --- | --- | --- | --- | --- | --- | --- |
| 18.3 nM | 69.9 nM | 12.6 nM | 189 nM | 1210 nM | 850 nM | 750 nM | – | – | O=C(/C=C/c1ccc2c(ccn2S(=O)(=O)c2ccc([N+](=O)[O-])cc2)c1)NO | 560 nM |
| – | – | 757.6 nM | – | 5800 nM | 2320 nM | 3180 nM | – | – | O=C(/C=C/c1ccc2c(ccn2C(=O)c2ccccc2)c1)NO | 2400 nM |
| – | – | 407.5 nM | – | 4040 nM | 2070 nM | 2210 nM | – | – | O=C(CCc1ccc2c(ccn2S(=O)(=O)c2ccccc2)c1)NO | 2560 nM |
| – | – | > 1000 nM | – | 5500 nM | 4750 nM | 7710 nM | – | – | O=C(/C=C/c1cccc2ccn(S(=O)(=O)c3ccccc3)c12)NO | 3820 nM |
| – | – | 170.9 nM | – | 6700 nM | 3670 nM | 4160 nM | – | – | O=C(/C=C/c1cccc2c1ccn2S(=O)(=O)c1ccccc1)NO | 4320 nM |
| 59.2 nM | 33.2 nM | 16.8 nM | 199 nM | 750 nM | 390 nM | 660 nM | – | – | O=C(/C=C/c1ccc2c(ccn2S(=O)(=O)c2ccc(F)cc2)c1)NO | 640 nM |
| – | – | > 1000 nM | – | 9070 nM | 4800 nM | 4370 nM | – | – | O=C(/C=C/c1ccc2[nH]ccc2c1)NO | 3650 nM |
| – | – | > 1000 nM | – | > 10000 nM | 7260 nM | 5680 nM | – | – | O=C(NO)c1ccc2c(ccn2S(=O)(=O)c2ccccc2)c1 | > 10000 nM |
| – | – | 275.2 nM | – | 3330 nM | 1260 nM | 1250 nM | – | – | O=C(/C=C/c1ccc2[nH]cc(S(=O)(=O)c3ccccc3)c2c1)NO | 1270 nM |
